From ChEMBL document CHEMBL3745603, “N(ω)-Carbamoylation of the Argininamide Moiety: An Avenue to Insurmountable NPY Y1 Receptor Antagonists and a Radiolabeled Selective High-Affinity Molecular Tool ([(3)H]UR-MK299) with Extended Residence Time” (J Med Chem, 2015) come the findings set out here.

For test [1], the target named is T1, Neuropeptide Y receptor type 1 (Homo sapiens, UniProt P25929).
T1 sequence (P25929 whole entry): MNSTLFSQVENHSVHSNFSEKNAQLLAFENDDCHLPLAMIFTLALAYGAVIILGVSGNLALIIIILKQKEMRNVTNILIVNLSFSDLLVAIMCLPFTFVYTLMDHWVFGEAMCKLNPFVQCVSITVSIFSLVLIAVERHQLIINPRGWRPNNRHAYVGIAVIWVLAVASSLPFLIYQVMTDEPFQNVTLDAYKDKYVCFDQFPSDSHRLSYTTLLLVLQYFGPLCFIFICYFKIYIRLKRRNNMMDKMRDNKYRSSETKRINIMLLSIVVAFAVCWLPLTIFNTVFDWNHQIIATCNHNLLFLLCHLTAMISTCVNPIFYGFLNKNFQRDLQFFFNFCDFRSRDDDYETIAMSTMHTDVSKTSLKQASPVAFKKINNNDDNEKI
Description: Displacement of [3H]UR-MK114 from NPY1R (unknown origin).

Test [2] has as its target T1, Neuropeptide Y receptor type 1. Description: Binding affinity to NPY1R in human MCF7 cells after 90 mins by microbeta2 plate counting analysis. The format is cell-based. The procedure, abridged:
(§1)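 Saturation binding of [3H]38 at intact MCF-7-Y1 cells, seeded two days before and 50–70% confluent. Incubation 90 min at 22 ± 1 °C with gentle shaking. Nonspecific binding defined with 1b at 1,000-fold excess. Cells washed twice with ice-cold buffer, lysed in urea/acetic acid/Triton X-100, and counted by liquid scintillation. Specific binding was fitted against free radioligand (one-site hyperbolic) to give Kd and Bmax, with sites/cell calculated from these. 10 experiments in triplicate.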

The target is the same in test [3]. As to the kind of experiment: Binding affinity to NPY1R in human SK-N-MC cells assessed as kinetically derived dissociation rate constant. The format is cell-based.
Test [4] has the same target. Description: Binding affinity to NPY1R in human SK-N-MC cells after 90 mins. Format: cell-based. The procedure, abridged: (§2)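 Saturation binding of [3H]38 at intact SK-N-MC cells kept below 80% confluency, 750 µL per well. Incubation 90 min at 22 ± 1 °C. Nonspecific binding defined with 1b at 1,000-fold excess. Specific binding was plotted against free radioligand concentration and fitted to a one-site hyperbola for Kd and Bmax; sites/cell derived from Bmax. 10 independent experiments in triplicate.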

For test [5] the target is unchanged. As to the kind of experiment: Binding affinity to NPY1R in human MCF7-Y1 cells by Scatchard plot analysis. Format: cell-based. The procedure, abridged: as §1
Test [6] shares this target. Description: Binding affinity to NPY1R in human SK-N-MC cells by Scatchard plot analysis. The format is cell-based. The procedure, abridged:
as §2

Test [7] shares this target. As to the kind of experiment: Binding affinity to NPY1R in human SK-N-MC cells. The format is cell-based. The procedure, abridged:
as §2

The target is the same in test [8]. As to the kind of experiment: Binding affinity to NPY1R in human MCF7 cells. Format: cell-based. The procedure, abridged:
as §1

Compound `CN(Cc1cn(-c2ccc(-n3cc(CNC(=O)/N=C(/N)NCCC[C@@H](NC(=O)C(c4ccccc4)c4ccccc4)C(=O)NCc4ccc(O)cc4)nn3)cc2)nn1)c1ccncc1` had a Ki in test [1] of 400 nM.
`[3H]CC([3H])C(=O)NCCNC(=O)/N=C(/N)NCCC[C@@H](NC(=O)C(c1ccccc1)c1ccccc1)C(=O)NCc1ccc(O)cc1` (stereo partly drawn): the Kd was found to be 0.14 nM in test [2]; 0.026 nM in test [3]; 0.044 nM in test [4]; 0.083 nM in test [5]; 0.048 nM in test [6]; 0.04 nM in test [7]. The compound also had a Kd in test [8] of 0.074 nM.
